Source: ChEMBL document CHEMBL2163259, “ADME-guided design and synthesis of aryloxanyl pyrazolone derivatives to block mutant superoxide dismutase 1 (SOD1) cytotoxicity and protein aggregation: potential application for the treatment of amyotrophic lateral sclerosis” (J Med Chem, 2012)
Calls of active or inactive are those of the source.

Key:
Mus musculus [1] = assay: Neuroprotective activity in SOD1 G93A mutant B6SJL mouse ALS model assessed as life extension at 20 mg/kg administered qd for 1 week relative to untreated control; assay type: functional
Cerebral cortex neuron = assay: Cytoprotection in rat Primary cortical neurons incubated for 24 hrs and measured 72 hrs post compound dose by cytotoxicity protection assay; assay type: functional, cell-based
Method in brief: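 Primary cortical neurons from E18 Sprague-Dawley or Fischer 344 rat brain, dissociated with papain (2 mg/mL, 30 min, 37 °C), plated on poly-D-lysine at 20,000 cells/well, cultured 5 days (~90% neurons). Six-point dose response from 100 μM top, roughly one-third dilutions; 24 h pre-incubation, then MG132 100 nM. Viability read 48 h later by Calcein-AM (1 μM, 20 min, RT) fluorescence. Active = viability ≥5 SD above MG132 controls.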

[2] = Plasma concentration in B6SJL mouse at 300 mg/kg after 12 hrs by mass spectrometry; assay type: ADME, organism-based; parameters: dose 300 mg/kg
Method in brief: (§1)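 B6SJL mice were given a single 300 mg/kg intraperitoneal bolus. Blood and brain were collected at 0, 1, 3, 6, 12 and 24 h, flash-frozen in liquid nitrogen and stored at -80 °C. Samples were analyzed by mass spectrometry with ESI ionization in MRM mode.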

[3] = Plasma concentration in B6SJL mouse at 300 mg/kg after 24 hrs by mass spectrometry; assay type: ADME, organism-based; parameters: dose 300 mg/kg; method in brief: as §1
Rattus norvegicus [4] = assay: Dose normalised AUC in Sprague-Dawley rat at 1 mg/kg, po; assay type: ADME, organism-based; parameters: dose 1 mg/kg, route oral; conditions: in vivo
Method in brief: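 Sprague-Dawley rats given a single 1 mg/kg bolus, intravenous or oral. Plasma PK parameters (AUC, dose-normalised AUC, half-life, clearance, Vss, Cmax, Tmax, oral bioavailability) derived from plasma levels.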

hERG [5] = biological target: T1, hERG (Homo sapiens, UniProt Q12809); assay: Inhibition of human ERG expressed in human HEK293 cells at 10 uM by patch clamp assay; assay type: cell-based; conditions: HEK293 cells that express hERG
Method in brief: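 Cloned hERG potassium channels expressed in HEK293 cells. FASTPatch patch-clamp screen with test compound at 10 μM, two experiments. E-4031 used as positive control. Solubility at test concentration checked by TurboSol; value given as mean % hERG antagonism.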

Cytochrome P450 1A2 = Cytochrome P450 1A2 (Homo sapiens, UniProt P05177); assay: Inhibition of CYP1A2; assay type: ADME
Method in brief: (§2)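 Reversible inhibition of CYP isozymes in human liver microsomes, each isozyme with a single probe substrate. CYP3A4 tested with both testosterone and midazolam. IC50 determined.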

Cytochrome P450 3A4 = Cytochrome P450 3A4 (Homo sapiens, UniProt P08684); assay: Inhibition of CYP3A4 using testosterone as substrate; assay type: ADME; method in brief: as §2
[6] = biological target: Alpha-1A adrenergic receptor (Rattus norvegicus) (UniProt P43140); assay: Inhibition of rat adrenergic alpha1A receptor at 10 uM by radioligand displacement assay
Method in brief: (§3)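 Single concentration of 10 μM, tested in duplicate as part of a contracted panel of 68 in vitro enzyme and receptor assays. The panel covers common adverse CNS, cardiovascular, pulmonary and genotoxic targets.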

[7] = biological target: Alpha-1D adrenergic receptor (Homo sapiens) (UniProt P25100); assay: Inhibition of human adrenergic alpha1D receptor at 10 uM by radioligand displacement assay
Method in brief: (§4)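 LeadProfilingScreen panel of 68 in vitro enzyme and receptor assays. Compound tested at 10 μM in duplicate.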

[8] = biological target: Beta-1 adrenergic receptor (Homo sapiens) (UniProt P08588); assay: Inhibition of human beta1 adrenergic receptor at 10 uM by radioligand displacement assay; method in brief: as §4
[9] = biological target: B1 bradykinin receptor (Homo sapiens) (UniProt P46663); assay: Inhibition of human bradykinin B1 receptor at 10 uM by radioligand displacement assay; method in brief: as §4
[10] = biological target: B2 bradykinin receptor (Homo sapiens) (UniProt P30411); assay: Inhibition of human bradykinin B2 receptor at 10 uM by radioligand displacement assay; method in brief: as §4
[11] = biological target: D(1A) dopamine receptor (Homo sapiens) (UniProt P21728); assay: Inhibition of human dopamine D1 receptor at 10 uM by radioligand displacement assay; method in brief: as §4
[12] = biological target: D(3) dopamine receptor (Homo sapiens) (UniProt P35462); assay: Inhibition of human dopamine D3 receptor at 10 uM by radioligand displacement assay; method in brief: as §3
Homo sapiens [13] = species: Homo sapiens; assay: Inhibition of human dopamine D4.2 receptor at 10 uM by radioligand displacement assay; method in brief: as §3
[14] = biological target: T2, Glutamate NMDA receptor (Rattus norvegicus) (UniProt P35439+Q00959+Q00960+Q00961+Q62645+Q8VHN2+Q9R1M7); assay: Inhibition of rat NMDA receptor glutamate binding site at 10 uM by radioligand displacement assay; assay type: protein-complex assay; method in brief: as §3
[15] = biological target: T2, Glutamate NMDA receptor (Rattus norvegicus); assay: Inhibition of rat NMDA receptor glutamate and glycine binding site at 10 uM by radioligand displacement assay; assay type: protein-complex assay; method in brief: as §3
[16] = biological target: Histamine H1 receptor (Homo sapiens) (UniProt P35367); assay: Inhibition of human histamine H1 receptor at 10 uM by radioligand displacement assay; method in brief: as §3
[17] = biological target: Cysteinyl leukotriene receptor 1 (Homo sapiens) (UniProt Q9Y271); assay: Inhibition of human cysteinyl CysLT1 receptor at 10 uM by radioligand displacement assay; method in brief: as §4
[18] = biological target: Muscarinic acetylcholine receptor M1 (Homo sapiens) (UniProt P11229); assay: Inhibition of human muscarinic M1 receptor at 10 uM by radioligand displacement assay; method in brief: as §3
[19] = biological target: Muscarinic acetylcholine receptor M2 (Homo sapiens) (UniProt P08172); assay: Inhibition of human muscarinic M2 receptor at 10 uM by radioligand displacement assay; method in brief: as §3
[20] = biological target: Neuropeptide Y receptor type 1 (Homo sapiens) (UniProt P25929); assay: Inhibition of human Neuropeptide Y Y1 receptor at 10 uM by radioligand displacement assay; method in brief: as §4
[21] = biological target: Neuropeptide Y receptor type 2 (Homo sapiens) (UniProt P49146); assay: Inhibition of human Neuropeptide Y Y2 receptor at 10 uM by radioligand displacement assay
Method in brief: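 Single concentration of 10 μM, tested in duplicate in a contract panel of 68 in vitro enzyme and receptor binding assays covering common adverse CNS, cardiovascular, pulmonary and genotoxic targets.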

hERG [22] = biological target: T1, hERG; assay: Inhibition of human ERG at 10 uM by radioligand displacement assay; method in brief: as §4
[23] = biological target: 5-hydroxytryptamine receptor 3A (Homo sapiens) (UniProt P46098); assay: Inhibition of human 5HT3A receptor at 10 uM by radioligand displacement assay; method in brief: as §4
Homo sapiens [24] = species: Homo sapiens; assay: Inhibition of human Sigma delta2 receptor at 10 uM by radioligand displacement assay; method in brief: as §4
[25] = biological target: Substance-P receptor (Homo sapiens) (UniProt P25103); assay: Inhibition of human tachykinin NK1 receptor at 10 uM by radioligand displacement assay; method in brief: as §3
Rattus norvegicus [26] = species: Rattus norvegicus; assay: Inhibition of rat thyroid hormone receptor at 10 uM by radioligand displacement assay; method in brief: as §3
[27] = biological target: Sodium-dependent noradrenaline transporter (Homo sapiens) (UniProt P23975); assay: Inhibition of human norepinephrine transporter at 10 uM by radioligand displacement assay; method in brief: as §3
[28] = Drug uptake in B6SJL mouse brain at 300 mg/kg after 4 hrs; assay type: ADME, organism-based; parameters: dose 300 mg/kg; conditions: read-out: Drug uptake
Method in brief: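 B6SJL mice given a 300 mg/kg intraperitoneal bolus. Blood and brain collected over 0–24 h, flash frozen in liquid nitrogen, stored at −80 °C. Analysed by mass spectrometry (ESI, MRM mode).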

Mus musculus [29] = assay: Neuroprotective activity in SOD1 G93A mutant B6SJL mouse ALS model assessed as life extension administered qd starting at 6 weeks of age throughout life

T1 sequence (Q12809 whole entry): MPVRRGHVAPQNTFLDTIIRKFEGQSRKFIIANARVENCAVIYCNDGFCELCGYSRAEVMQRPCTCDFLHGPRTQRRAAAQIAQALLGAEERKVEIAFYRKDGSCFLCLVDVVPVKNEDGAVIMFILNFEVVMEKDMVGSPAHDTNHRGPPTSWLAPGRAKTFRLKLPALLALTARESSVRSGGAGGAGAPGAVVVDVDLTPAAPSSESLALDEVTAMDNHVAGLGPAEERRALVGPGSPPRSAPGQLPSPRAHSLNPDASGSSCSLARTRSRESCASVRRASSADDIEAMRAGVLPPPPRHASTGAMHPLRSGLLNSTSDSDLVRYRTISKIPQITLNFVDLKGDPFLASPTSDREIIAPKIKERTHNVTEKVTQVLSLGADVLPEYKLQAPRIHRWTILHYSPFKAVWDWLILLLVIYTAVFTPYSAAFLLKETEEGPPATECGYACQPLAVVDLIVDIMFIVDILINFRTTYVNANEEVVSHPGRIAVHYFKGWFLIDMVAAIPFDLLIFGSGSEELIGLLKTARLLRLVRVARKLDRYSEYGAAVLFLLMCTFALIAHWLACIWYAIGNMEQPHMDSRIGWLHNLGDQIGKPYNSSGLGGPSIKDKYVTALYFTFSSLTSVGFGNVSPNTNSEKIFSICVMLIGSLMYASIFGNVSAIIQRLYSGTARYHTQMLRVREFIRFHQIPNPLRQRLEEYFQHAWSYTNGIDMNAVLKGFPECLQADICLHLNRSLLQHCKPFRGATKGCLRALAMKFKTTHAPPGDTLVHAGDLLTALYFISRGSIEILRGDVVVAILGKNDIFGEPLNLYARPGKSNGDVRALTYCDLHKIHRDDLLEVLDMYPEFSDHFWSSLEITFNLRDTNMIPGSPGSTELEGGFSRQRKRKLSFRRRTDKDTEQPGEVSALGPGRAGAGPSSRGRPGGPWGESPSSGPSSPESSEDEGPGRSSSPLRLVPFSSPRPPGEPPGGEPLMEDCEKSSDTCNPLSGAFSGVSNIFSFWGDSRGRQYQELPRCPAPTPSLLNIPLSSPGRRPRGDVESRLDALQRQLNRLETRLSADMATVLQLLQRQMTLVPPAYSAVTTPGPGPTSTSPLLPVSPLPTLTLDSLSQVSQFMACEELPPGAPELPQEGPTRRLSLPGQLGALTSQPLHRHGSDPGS
Neuropeptide Y receptor type 2 (Homo sapiens), sequence (P49146 whole entry): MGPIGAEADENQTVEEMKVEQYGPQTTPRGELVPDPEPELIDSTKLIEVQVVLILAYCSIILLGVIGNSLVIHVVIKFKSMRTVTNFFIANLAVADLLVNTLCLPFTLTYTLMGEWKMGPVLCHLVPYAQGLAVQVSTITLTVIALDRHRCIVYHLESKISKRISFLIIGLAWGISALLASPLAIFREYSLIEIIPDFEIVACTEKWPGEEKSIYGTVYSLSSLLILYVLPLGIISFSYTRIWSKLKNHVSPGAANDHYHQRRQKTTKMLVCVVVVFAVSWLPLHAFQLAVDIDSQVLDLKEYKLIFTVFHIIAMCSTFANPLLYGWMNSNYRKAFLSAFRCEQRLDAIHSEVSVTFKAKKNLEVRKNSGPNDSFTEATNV
Neuropeptide Y receptor type 1 (Homo sapiens), sequence (P25929 whole entry): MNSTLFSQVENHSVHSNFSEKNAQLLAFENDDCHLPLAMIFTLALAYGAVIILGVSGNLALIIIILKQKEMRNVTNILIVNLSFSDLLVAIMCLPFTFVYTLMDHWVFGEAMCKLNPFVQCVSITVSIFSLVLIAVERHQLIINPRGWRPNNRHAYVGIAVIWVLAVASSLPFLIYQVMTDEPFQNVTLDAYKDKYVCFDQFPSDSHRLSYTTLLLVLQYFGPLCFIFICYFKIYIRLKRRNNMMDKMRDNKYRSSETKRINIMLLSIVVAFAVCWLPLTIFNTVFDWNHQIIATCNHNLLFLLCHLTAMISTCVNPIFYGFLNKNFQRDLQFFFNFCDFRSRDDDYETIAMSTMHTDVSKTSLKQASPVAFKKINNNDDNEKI
Cysteinyl leukotriene receptor 1 (Homo sapiens), sequence (Q9Y271 whole entry): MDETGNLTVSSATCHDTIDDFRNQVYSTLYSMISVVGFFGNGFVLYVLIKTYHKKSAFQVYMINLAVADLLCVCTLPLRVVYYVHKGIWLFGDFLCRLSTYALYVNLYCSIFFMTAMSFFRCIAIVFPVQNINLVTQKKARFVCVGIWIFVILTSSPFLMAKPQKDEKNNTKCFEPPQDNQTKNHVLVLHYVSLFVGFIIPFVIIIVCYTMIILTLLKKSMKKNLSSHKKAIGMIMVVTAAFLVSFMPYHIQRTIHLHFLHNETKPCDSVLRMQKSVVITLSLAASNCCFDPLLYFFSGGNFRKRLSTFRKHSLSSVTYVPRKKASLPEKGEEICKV
Beta-1 adrenergic receptor (Homo sapiens), sequence (P08588 whole entry, looked up): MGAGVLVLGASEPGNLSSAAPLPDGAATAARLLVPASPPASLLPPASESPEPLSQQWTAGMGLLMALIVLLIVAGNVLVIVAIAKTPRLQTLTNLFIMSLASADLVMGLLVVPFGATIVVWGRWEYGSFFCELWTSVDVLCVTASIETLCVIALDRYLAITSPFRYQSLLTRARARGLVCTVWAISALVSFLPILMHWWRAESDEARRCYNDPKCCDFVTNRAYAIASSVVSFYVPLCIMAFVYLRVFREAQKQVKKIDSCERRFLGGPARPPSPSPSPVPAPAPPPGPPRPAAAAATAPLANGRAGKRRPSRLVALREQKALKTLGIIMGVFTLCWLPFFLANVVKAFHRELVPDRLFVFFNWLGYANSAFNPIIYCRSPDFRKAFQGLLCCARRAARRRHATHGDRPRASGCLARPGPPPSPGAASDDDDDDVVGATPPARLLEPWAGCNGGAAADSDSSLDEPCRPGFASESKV
Sodium-dependent noradrenaline transporter (Homo sapiens), sequence (P23975 whole entry): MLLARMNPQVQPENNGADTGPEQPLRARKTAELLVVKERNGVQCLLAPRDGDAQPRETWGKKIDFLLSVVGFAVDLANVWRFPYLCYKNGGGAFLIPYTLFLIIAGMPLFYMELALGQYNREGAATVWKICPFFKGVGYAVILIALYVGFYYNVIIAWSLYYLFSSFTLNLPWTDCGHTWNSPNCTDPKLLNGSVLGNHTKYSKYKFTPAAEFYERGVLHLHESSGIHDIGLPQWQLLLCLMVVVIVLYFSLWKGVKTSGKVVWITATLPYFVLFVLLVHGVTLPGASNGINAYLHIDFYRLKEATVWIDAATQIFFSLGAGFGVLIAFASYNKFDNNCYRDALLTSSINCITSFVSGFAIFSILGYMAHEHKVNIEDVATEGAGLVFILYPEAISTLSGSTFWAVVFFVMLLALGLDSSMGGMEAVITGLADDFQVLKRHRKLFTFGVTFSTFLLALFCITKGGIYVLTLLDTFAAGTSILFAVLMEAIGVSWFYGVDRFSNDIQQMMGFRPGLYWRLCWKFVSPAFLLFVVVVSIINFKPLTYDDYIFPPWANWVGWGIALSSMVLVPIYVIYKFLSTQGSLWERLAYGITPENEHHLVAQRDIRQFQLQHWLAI
Cytochrome P450 1A2, sequence (P05177 whole entry): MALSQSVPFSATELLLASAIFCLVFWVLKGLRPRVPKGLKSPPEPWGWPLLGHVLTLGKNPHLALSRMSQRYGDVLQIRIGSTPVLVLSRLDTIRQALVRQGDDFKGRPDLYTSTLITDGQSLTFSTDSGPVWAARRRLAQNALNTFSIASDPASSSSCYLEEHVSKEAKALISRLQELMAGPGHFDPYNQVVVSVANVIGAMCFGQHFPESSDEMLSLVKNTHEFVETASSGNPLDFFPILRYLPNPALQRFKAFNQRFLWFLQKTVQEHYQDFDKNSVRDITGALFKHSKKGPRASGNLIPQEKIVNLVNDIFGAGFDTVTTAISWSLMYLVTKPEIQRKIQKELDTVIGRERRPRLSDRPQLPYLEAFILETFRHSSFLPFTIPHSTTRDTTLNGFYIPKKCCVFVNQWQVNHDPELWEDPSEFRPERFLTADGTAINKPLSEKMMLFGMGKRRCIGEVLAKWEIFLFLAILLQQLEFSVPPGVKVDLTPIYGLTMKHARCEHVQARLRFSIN
Alpha-1A adrenergic receptor (Rattus norvegicus), sequence (P43140 whole entry): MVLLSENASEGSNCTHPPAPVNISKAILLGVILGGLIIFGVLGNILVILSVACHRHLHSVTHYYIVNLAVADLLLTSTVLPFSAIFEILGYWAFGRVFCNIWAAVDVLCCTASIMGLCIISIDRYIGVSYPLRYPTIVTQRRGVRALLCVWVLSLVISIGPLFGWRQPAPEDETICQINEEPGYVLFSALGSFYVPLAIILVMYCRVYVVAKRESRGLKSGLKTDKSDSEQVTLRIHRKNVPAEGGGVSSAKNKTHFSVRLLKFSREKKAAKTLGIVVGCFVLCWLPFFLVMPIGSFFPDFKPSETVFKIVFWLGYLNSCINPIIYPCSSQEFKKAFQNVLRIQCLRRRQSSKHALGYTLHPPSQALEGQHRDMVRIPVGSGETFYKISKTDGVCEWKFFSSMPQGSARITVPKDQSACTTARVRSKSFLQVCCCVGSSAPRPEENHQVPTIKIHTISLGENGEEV
B1 bradykinin receptor (Homo sapiens), sequence (P46663 whole entry): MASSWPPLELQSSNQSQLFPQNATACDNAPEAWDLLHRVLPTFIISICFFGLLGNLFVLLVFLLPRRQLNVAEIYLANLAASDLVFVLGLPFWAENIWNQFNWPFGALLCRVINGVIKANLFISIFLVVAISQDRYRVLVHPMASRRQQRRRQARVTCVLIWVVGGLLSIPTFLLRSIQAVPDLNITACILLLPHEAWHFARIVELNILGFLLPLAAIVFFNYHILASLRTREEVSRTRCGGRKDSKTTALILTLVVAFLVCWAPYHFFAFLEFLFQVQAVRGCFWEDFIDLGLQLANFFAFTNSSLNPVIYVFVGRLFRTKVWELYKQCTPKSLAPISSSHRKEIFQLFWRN

O=c1cc(COc2cc(Cl)cc(Cl)c2)[nH][nH]1
Activity (Mus musculus [1]): 13.3%
Activity (Cerebral cortex neuron): Active
concentration at 12 h [2]: 248 µM
concentration at 24 h [3]: 6.5 µM
AUC/dose (Rattus norvegicus [4]): 50 ng·h/mL/mg/kg
inhibition at 10 µM (hERG [5]): 0.6%
IC50 (Cytochrome P450 1A2): > 50 µM
IC50 (Cytochrome P450 3A4): > 50 µM
inhibition [6]: -2%
inhibition [7]: 3%
inhibition [8]: 1%
inhibition [9]: 5%
inhibition [10]: -10%
inhibition [11]: 3%
inhibition [12]: -4%
inhibition (Homo sapiens [13]): -3%
inhibition [14]: -3%
inhibition [15]: 5%
inhibition [16]: 1%
inhibition [17]: 0%
inhibition [18]: 2%
inhibition [19]: -2%
inhibition [20]: -1%
inhibition [21]: 6%
inhibition at 10 µM (hERG [22]): -7%
inhibition [23]: 7%
inhibition (Homo sapiens [24]): 5%
inhibition [25]: 3%
inhibition (Rattus norvegicus [26]): 10%
inhibition [27]: -10%
concentration at 4 h [28]: 194 µM
Activity (Mus musculus [29]): Dose-dependent effect
